Data from ChEMBL document CHEMBL1671735, “Genetic factors associated with elevated carbapenem resistance in KPC-producing Klebsiella pneumoniae” (2010).
≈ marks a conversion by molar mass, not a printed value.

Legend:
Assay type in all cases: functional
Klebsiella pneumoniae [1] = experiment: Antimicrobial activity against OmpK35-deficient Carbapenem-resistant Klebsiella pneumoniae isolate ART2008226 expressing KPC beta lactamase by broth microdilution method
Klebsiella pneumoniae [2] = experiment: Antimicrobial activity against OmpK35-deficient Carbapenem-resistant Klebsiella pneumoniae isolate ART2008142 expressing KPC beta lactamase by broth microdilution method
Klebsiella pneumoniae [3] = experiment: Antimicrobial activity against Carbapenem-resistant Klebsiella pneumoniae isolate AIS081058 expressing KPC beta lactamase by broth microdilution method
Klebsiella pneumoniae [4] = experiment: Antimicrobial activity against OmpK35-deficient Carbapenem-resistant Klebsiella pneumoniae isolate AIS070654 expressing KPC beta lactamase by broth microdilution method
Klebsiella pneumoniae [5] = experiment: Antimicrobial activity against OmpK35-deficient Carbapenem-resistant Klebsiella pneumoniae isolate AIS081072 expressing KPC beta lactamase by broth microdilution method
Klebsiella pneumoniae [6] = experiment: Antimicrobial activity against Carbapenem-resistant Klebsiella pneumoniae isolate AIS080884 expressing KPC beta lactamase by broth microdilution method
Klebsiella pneumoniae [7] = experiment: Antimicrobial activity against OmpK35-deficient Carbapenem-resistant Klebsiella pneumoniae isolate ART2008140 expressing KPC beta lactamase by broth microdilution method
Klebsiella pneumoniae [8] = experiment: Antimicrobial activity against OmpK35-deficient Carbapenem-resistant Klebsiella pneumoniae isolate AIS070446 expressing KPC beta lactamase by broth microdilution method
Procedure, shortened: (§1)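 The clinical K. pneumoniae isolates had been referred to CDC for susceptibility testing. bla_KPC was confirmed by PCR and subtyped by bidirectional sequencing of a 1,011-bp amplicon. Isolates were typed by PFGE of XbaI-digested DNA.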

Klebsiella pneumoniae [9] = experiment: Antimicrobial activity against Carbapenem-resistant Klebsiella pneumoniae isolate HIP10924 expressing KPC beta lactamase by broth microdilution method
Klebsiella pneumoniae [10] = experiment: Antimicrobial activity against Carbapenem-resistant Klebsiella pneumoniae isolate ART2008028 expressing KPC beta lactamase by broth microdilution method
Klebsiella pneumoniae [11] = experiment: Antimicrobial activity against OmpK35-deficient Carbapenem-resistant Klebsiella pneumoniae isolate ART2008137 expressing KPC beta lactamase by broth microdilution method; procedure, shortened: as §1
Klebsiella pneumoniae [12] = experiment: Antimicrobial activity against OmpK35-deficient Carbapenem-resistant Klebsiella pneumoniae isolate HIP14474 expressing KPC beta lactamase by broth microdilution method
Klebsiella pneumoniae [13] = experiment: Antimicrobial activity against OmpK35-deficient Carbapenem-resistant Klebsiella pneumoniae isolate ART2008136 expressing KPC beta lactamase by broth microdilution method; procedure, shortened: as §1
Klebsiella pneumoniae [14] = experiment: Antimicrobial activity against OmpK35-deficient Carbapenem-resistant Klebsiella pneumoniae isolate ART2008022 expressing KPC beta lactamase by broth microdilution method
Klebsiella pneumoniae [15] = experiment: Antimicrobial activity against OmpK35-deficient Carbapenem-resistant Klebsiella pneumoniae isolate ART2008139 expressing KPC beta lactamase by broth microdilution method
Klebsiella pneumoniae [16] = experiment: Antimicrobial activity against OmpK35-deficient Carbapenem-resistant Klebsiella pneumoniae isolate ART2008143 expressing KPC beta lactamase by broth microdilution method
Klebsiella pneumoniae [17] = experiment: Antimicrobial activity against OmpK35-deficient Carbapenem-resistant Klebsiella pneumoniae isolate AIS080949 expressing KPC beta lactamase by broth microdilution method
Klebsiella pneumoniae [18] = experiment: Antimicrobial activity against OmpK35-deficient Carbapenem-resistant Klebsiella pneumoniae isolate HIP14358 expressing KPC beta lactamase by broth microdilution method
Klebsiella pneumoniae [19] = experiment: Antimicrobial activity against OmpK35-deficient Carbapenem-resistant Klebsiella pneumoniae isolate AIS080792 expressing KPC beta lactamase by broth microdilution method
Klebsiella pneumoniae [20] = experiment: Antimicrobial activity against OmpK35-deficient Carbapenem-resistant Klebsiella pneumoniae isolate ART2008138 expressing KPC beta lactamase by broth microdilution method
Klebsiella pneumoniae [21] = experiment: Antimicrobial activity against Carbapenem-resistant Klebsiella pneumoniae isolate ART2008024 expressing KPC beta lactamase by broth microdilution method
Klebsiella pneumoniae [22] = experiment: Antimicrobial activity against OmpK35-deficient Carbapenem-resistant Klebsiella pneumoniae isolate ART2008026 expressing KPC beta lactamase by broth microdilution method
Klebsiella pneumoniae [23] = experiment: Antimicrobial activity against OmpK35-deficient Carbapenem-resistant Klebsiella pneumoniae isolate AIS081042 expressing KPC beta lactamase by broth microdilution method
Klebsiella pneumoniae [24] = experiment: Antimicrobial activity against OmpK35-deficient Carbapenem-resistant Klebsiella pneumoniae isolate AIS080571 expressing KPC beta lactamase by broth microdilution method
Klebsiella pneumoniae [25] = experiment: Antimicrobial activity against OmpK35,OmpK36-deficient Carbapenem-resistant Klebsiella pneumoniae isolate ART2008141 expressing KPC beta lactamase by broth microdilution method
Klebsiella pneumoniae [26] = experiment: Antimicrobial activity against OmpK35,OmpK36-deficient Carbapenem-resistant Klebsiella pneumoniae isolate ART2008135 expressing KPC beta lactamase by broth microdilution method
Klebsiella pneumoniae [27] = experiment: Antimicrobial activity against OmpK35,OmpK36-deficient Carbapenem-resistant Klebsiella pneumoniae isolate ART2008027 expressing KPC beta lactamase by broth microdilution method

Compound	MIC (Klebsiella pneumoniae [1])	MIC (Klebsiella pneumoniae [2])	MIC (Klebsiella pneumoniae [3])	MIC (Klebsiella pneumoniae [4])	MIC (Klebsiella pneumoniae [5])	MIC (Klebsiella pneumoniae [7])	MIC (Klebsiella pneumoniae [8])	MIC (Klebsiella pneumoniae [9])	MIC (Klebsiella pneumoniae [10])	MIC (Klebsiella pneumoniae [11])	MIC (Klebsiella pneumoniae [12])	MIC (Klebsiella pneumoniae [13])	MIC (Klebsiella pneumoniae [19])	MIC (Klebsiella pneumoniae [20])	MIC (Klebsiella pneumoniae [21])	MIC (Klebsiella pneumoniae [22])	MIC (Klebsiella pneumoniae [23])	MIC (Klebsiella pneumoniae [24])	MIC (Klebsiella pneumoniae [25])	MIC (Klebsiella pneumoniae [26])	also measured
C[C@@H](O)[C@H]1C(=O)N2C(C(=O)O)=C(S[C@@H]3CN[C@H](C(=O)Nc4cccc(C(=O)O)c4)C3)[C@H](C)[C@H]12	< 0.5 µg/mL	8 µg/mL (≈ 16.8 µM)	2 µg/mL (≈ 4.21 µM)	2 µg/mL (≈ 4.21 µM)	8 µg/mL (≈ 16.8 µM)	8 µg/mL (≈ 16.8 µM)	4 µg/mL (≈ 8.41 µM)	4 µg/mL (≈ 8.41 µM)	8 µg/mL (≈ 16.8 µM)	16 µg/mL (≈ 33.6 µM)	16 µg/mL (≈ 33.6 µM)	16 µg/mL (≈ 33.6 µM)	64 µg/mL (≈ 135 µM)	128 µg/mL (≈ 269 µM)	128 µg/mL (≈ 269 µM)	256 µg/mL (≈ 538 µM)	256 µg/mL (≈ 538 µM)	256 µg/mL (≈ 538 µM)	256 µg/mL (≈ 538 µM)	1020 µg/mL (≈ 2150 µM)	MIC (Klebsiella pneumoniae [6]): 8 µg/mL (≈ 16.8 µM); MIC (Klebsiella pneumoniae [14]): 32 µg/mL (≈ 67.3 µM); MIC (Klebsiella pneumoniae [15]): 16 µg/mL (≈ 33.6 µM); MIC (Klebsiella pneumoniae [16]): 64 µg/mL (≈ 135 µM); MIC (Klebsiella pneumoniae [17]): 64 µg/mL (≈ 135 µM); MIC (Klebsiella pneumoniae [18]): 64 µg/mL (≈ 135 µM); MIC (Klebsiella pneumoniae [27]): 1020 µg/mL (≈ 2150 µM)
C[C@@H](O)[C@H]1C(=O)N2C(C(=O)O)=C(SCCNC=N)C[C@H]12 [IMIPENEM ANHYDROUS]	< 1 µg/mL	< 1 µg/mL	1 µg/mL (≈ 3.34 µM)	4 µg/mL (≈ 13.4 µM)	2 µg/mL (≈ 6.68 µM)	4 µg/mL (≈ 13.4 µM)	4 µg/mL (≈ 13.4 µM)	4 µg/mL (≈ 13.4 µM)	4 µg/mL (≈ 13.4 µM)	4 µg/mL (≈ 13.4 µM)	8 µg/mL (≈ 26.7 µM)	8 µg/mL (≈ 26.7 µM)	32 µg/mL (≈ 107 µM)	32 µg/mL (≈ 107 µM)	32 µg/mL (≈ 107 µM)	64 µg/mL (≈ 214 µM)	64 µg/mL (≈ 214 µM)	128 µg/mL (≈ 428 µM)	256 µg/mL (≈ 855 µM)	512 µg/mL (≈ 1710 µM)	MIC (Klebsiella pneumoniae [6]): 2 µg/mL (≈ 6.68 µM); MIC (Klebsiella pneumoniae [14]): 8 µg/mL (≈ 26.7 µM); MIC (Klebsiella pneumoniae [15]): 32 µg/mL (≈ 107 µM); MIC (Klebsiella pneumoniae [16]): 8 µg/mL (≈ 26.7 µM); MIC (Klebsiella pneumoniae [17]): 32 µg/mL (≈ 107 µM); MIC (Klebsiella pneumoniae [18]): 32 µg/mL (≈ 107 µM); MIC (Klebsiella pneumoniae [27]): 512 µg/mL (≈ 1710 µM)
C[C@@H](O)[C@H]1C(=O)N2C(C(=O)O)=C(S[C@@H]3CN[C@H](C(=O)N(C)C)C3)[C@H](C)[C@H]12 [MEROPENEM]	< 0.25 µg/mL	4 µg/mL (≈ 10.4 µM)	4 µg/mL (≈ 10.4 µM)	1 µg/mL (≈ 2.61 µM)	2 µg/mL (≈ 5.22 µM)	2 µg/mL (≈ 5.22 µM)	4 µg/mL (≈ 10.4 µM)	4 µg/mL (≈ 10.4 µM)	8 µg/mL (≈ 20.9 µM)	8 µg/mL (≈ 20.9 µM)	8 µg/mL (≈ 20.9 µM)	8 µg/mL (≈ 20.9 µM)	32 µg/mL (≈ 83.4 µM)	32 µg/mL (≈ 83.4 µM)	64 µg/mL (≈ 167 µM)	64 µg/mL (≈ 167 µM)	128 µg/mL (≈ 334 µM)	128 µg/mL (≈ 334 µM)	256 µg/mL (≈ 668 µM)	256 µg/mL (≈ 668 µM)	MIC (Klebsiella pneumoniae [27]): 512 µg/mL (≈ 1340 µM)
